# Screening results from PubChem BioAssay.
# An excerpt weighted towards active compounds, which were near 2.5% of everything screened.
# HGIII-sPLA2 inh: Inhibits HGIII-sPLA2 liposome hydrolysis, primary screen. QFRET BODIPY PC-A2 liposome hydrolysis, fluorescence. inhibition, % at 12.2 µM. hit rate 0.56% among 370,000. AID 743126;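 active means inhibition above mean plus 3 SD of compounds lying within the high and low control bounds, cut at about 19% in these data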
# Target sequence (Q9NZ20 whole entry, looked up): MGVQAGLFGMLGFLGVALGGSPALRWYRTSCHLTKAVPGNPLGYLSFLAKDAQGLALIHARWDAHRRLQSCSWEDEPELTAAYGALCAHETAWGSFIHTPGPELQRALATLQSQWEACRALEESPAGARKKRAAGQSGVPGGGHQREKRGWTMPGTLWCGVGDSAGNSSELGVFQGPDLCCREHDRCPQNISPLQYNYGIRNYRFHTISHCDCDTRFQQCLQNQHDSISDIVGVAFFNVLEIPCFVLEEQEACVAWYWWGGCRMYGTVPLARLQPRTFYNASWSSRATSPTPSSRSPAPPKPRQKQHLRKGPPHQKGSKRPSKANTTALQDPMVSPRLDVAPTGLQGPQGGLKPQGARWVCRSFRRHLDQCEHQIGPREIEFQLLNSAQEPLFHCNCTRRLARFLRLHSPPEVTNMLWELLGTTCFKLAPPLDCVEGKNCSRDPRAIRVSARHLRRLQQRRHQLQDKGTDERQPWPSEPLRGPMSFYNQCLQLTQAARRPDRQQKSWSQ
# MC4R ag barr: activates human MC4R beta-arrestin recruitment. P32245. U2OS MC4R beta-arrestin complementation, luminescence; percent of melanotan II response, DMSO zero. activation, % at 8.9 µM. hit rate 0.98% among 360,000;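 active means activation above a per-plate cutoff, the mean activation of sample wells on that plate plus 3 SD, cut at about 8% in these data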
# Bfl-1 A1 inh: inhibitors of the anti-apoptotic protein A1, read as caspase activation; MEF A1-2A-BIM cells, Caspase-Glo 3/7 luminescence, 3 h; percent of clofoctol response, vehicle zero; caspase activation, % (concentration not given with the values); hit rate 0.066% among 330,000; AID 2462;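 active means over half of replicate activation scores above 10%, or exactly half above 10 with the replicate mean above 10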
# NTR1 ag: agonists of human neurotensin receptor NTR1; P30989; AID 493036; hit rate 0.17% among 330,000; NTR1-U2OS beta-arrestin-GFP spot imaging, agonist mode; activation, % at 20 µM;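 active means activation at or above 40% of the spot to cytoplasm intensity ratio, with at least 20 cells analyzed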
# Exocytosis inh: blocks lytic granule exocytosis; TALL-104 LAMP-1 surface exposure, flow cytometry; cells stimulated with thapsigargin and PMA; inhibition, % at 10 µM; hit rate 0.66% among 360,000;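 active means inhibition above about 55%, limit read from the data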
# MC4R antagonist: antagonists of human melanocortin 4 receptor (MC4R). hit rate 0.48% among 360,000. inhibition, % at 6.5 µM. MC4R-expressing cells, MTII-stimulated cAMP, LANCE TR-FRET;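 active means inhibition above its plate's cutoff, the mean of tested wells on that plate plus 3 SD, cut at about 29% in these data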
#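 Material: human MC4R-expressing U2OS cells. Probe or stimulus: Melanotan II challenge. Dosing: 6.5 µM single dose. Times: 30-min compound, 1-h challenge, 1-h detection, room temperature. Technique: TR-FRET with Eu-cAMP and labeled anti-cAMP, 671 nm. Replication: singlicate.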
# hGIII sPLA2 conf: human GIII-sPLA2 inhibition, confirmation. shares compounds with HGIII-sPLA2 inh. recombinant hGIII-sPLA2, BODIPY PC-A2 QFRET fluorescence. inhibition, % at 12.2 µM. hit rate 34% among 2,000;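 active means mean inhibition across triplicates above the hit cutoff set in the earlier primary screen, cut at about 19% in these data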
# BODIPY interf: 535nm fluorescence interference, HGIII-sPLA2 counter-screen; shares compounds with HGIII-sPLA2 inh; BODIPY FL product fluorescence interference, QFRET; inhibition, % at 12.2 µM; hit rate 8.5% among 2,000;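 active means average inhibition above the solvent-only control mean plus 3 SD, cut at about 6% in these data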
# BODIPY interf DR: 535nm optical interference dose response, HGIII-sPLA2 counter-screen; shares compounds with HGIII-sPLA2 inh; 240 tested, under 10 active; IC50, µM; BODIPY FL product fluorescence interference, cell-free;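 active means IC50 at or below 10 µM; inactive means IC50 above 10 µM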
# Numbers stand for hits; – = inactive; ? = inconclusive; · = no result shown.
SMILES,HGIII-sPLA2 inh,MC4R ag barr,Bfl-1 A1 inh,NTR1 ag,Exocytosis inh,MC4R antagonist,hGIII sPLA2 conf,BODIPY interf,others
Cc1ccccc1NC(=S)c1nc2ccccc2[nH]1,45,–,–,·,–,–,31,–,BODIPY interf DR=–
COc1ccc(-c2cc(-c3cc(OC)ccc3O)[nH]n2)cc1,–,–,–,–,–,–,·,·,
COc1cccc2sc(NNC(=O)C3COc4ccccc4O3)nc12 (stereo unspecified),22.5,–,–,–,–,–,23.9,–,
OC(COCc1ccc(Cl)cc1)CN1CCc2ccccc2C1 (stereo unspecified),23,–,–,–,–,–,–,–,
C=CCNC(=S)NNC(=O)CSc1nc2ccccc2s1,30,–,–,–,–,–,20,–,
CC1(C)Cc2ccccc2-c2nnnn21,23.0,–,–,–,–,–,–,–,
COc1ccc(C)cc1NC(=O)CCCN1C(=S)NC(C)(C)CC1C (stereo unspecified),24,–,–,–,–,–,–,–,
CCCn1c(=O)c2ccccc2n2c(SCCOc3ccc(OC)cc3)nnc12,–,–,–,–,–,–,·,·,
Cc1ccc2nc(NNC(=O)c3ccc4c(c3)OCCO4)sc2c1,25,–,–,–,–,–,32,–,BODIPY interf DR=–
CC(=O)N1CCCN(C(=O)CN2C(=O)CC(C)(C)S(=O)(=O)c3ccccc32)CC1,–,·,·,·,·,·,·,·,
C[C@H](CO)N1C[C@H](C)[C@@H](CN(C)S(C)(=O)=O)Oc2ccc(NC(=O)Cn3cnnn3)cc2C1=O,–,–,–,–,–,–,·,·,
CCOc1ccc(N2CC(C(=O)NC3CCCCCC3)CC2=O)cc1 (stereo unspecified),–,–,–,–,–,–,·,·,
NC(Cc1ccc(C(F)(F)F)cc1)c1csc(NC(=O)Nc2ccccc2Cc2ccccc2)n1 (stereo unspecified),–,–,·,·,–,–,·,·,
CC(=O)Nc1ccc(-c2ccnc3c2CC(C(=O)Nc2cccc(Oc4ccccc4)c2)O3)cc1 (stereo unspecified),–,–,·,·,–,–,·,·,
CC1(C)Oc2ccc3ccc(=O)oc3c2C(/C=N/O)=C1Cl,21.2,–,–,–,–,–,–,–,
COc1cc([N+](=O)[O-])c(OC)cc1SCc1n[nH]c(=S)n1-c1ccc(F)cc1,22,–,–,–,–,–,36,–,
CCOC(=O)C1(C)CCCCCN1C(=O)c1ccc(N(C)C)cc1 (stereo unspecified),19,–,·,·,–,–,–,–,
Cc1ccc(C(=O)NNC(=O)Cc2nc3nc(C)cc(C)n3n2)cc1,–,–,–,–,–,–,·,·,
C/C(=N\NC(=O)c1ccc(CN2CCc3ccccc3C2)cc1)c1ccccc1O,33,–,?,–,–,–,24,–,
Cc1ccc(NC(=O)Cn2c(O)c(N=NC(N)=O)c3ccccc32)cc1,–,–,–,–,–,–,·,·,
CC(C)[C@H]1/C(=C/C2CC2)N2C(=O)C[C@H](c3cccc(C(F)(F)F)c3)N=C2N1Cc1ccc2c(c1)OCO2,–,·,·,·,·,·,·,·,
COc1cccc(-n2nc(C(=O)Nc3ccc4c(c3)OCO4)c3ccccc3c2=O)c1,·,–,–,–,–,–,·,·,
Cc1ccc2c(c1)C(=O)C(=O)N2Cc1ccc(C(F)(F)F)cc1,30,–,?,–,–,–,26,–,
CCCOc1cccc(OCC(=O)Nc2nc3ccccc3[nH]2)c1,25,–,–,–,–,–,–,–,
O=C(Nc1ccc2c(c1)OCO2)c1cc(C2CCCCN2C(=O)OCCF)on1 (stereo unspecified),–,–,·,·,–,–,·,·,
SMILES,HGIII-sPLA2 inh,MC4R ag barr,Bfl-1 A1 inh,NTR1 ag,Exocytosis inh,MC4R antagonist,hGIII sPLA2 conf,BODIPY interf,others
Cc1ccc(-n2c(SCC(=O)c3ccccc3Br)nnc2-c2ccncc2)cc1,–,·,·,·,·,·,·,·,
CN(C)c1ccc(N=Nc2nccs2)cc1,25,–,·,·,–,–,45,18,
CC(C)CN(C(=O)C1CCC1)c1c(N)n(Cc2ccccc2)c(=O)[nH]c1=O,20,–,–,–,–,–,–,–,
O=C(/C=C/c1ccccc1)NC(=S)NNC(=O)c1cnccn1,24.5,–,–,–,–,–,33.9,–,BODIPY interf DR=–
O=C(/C=C/c1ccccc1)NC(=S)NNC(=O)c1cccnc1,–,–,–,–,–,–,·,·,
CC(NCc1ccco1)C(=O)N1CCCN(C)CC1 (stereo unspecified),–,·,·,·,·,·,·,·,
Cc1cc(O)c(-c2cc(C(=O)Nc3ccc(S(=O)(=O)N4CCOCC4)cc3)[nH]n2)cc1C,–,–,–,–,–,–,·,·,
CN(C)S(=O)(=O)c1ccc(C(=O)Oc2coc(CSc3ncccn3)cc2=O)cc1,–,–,–,–,–,–,·,·,
CN(C)c1ccc(C=NNc2nc3c([nH]2)c(=O)n(C)c(=O)n3C)cc1,–,–,·,·,–,–,·,·,
COC(=O)c1ccc(-c2ccc3c(c2)[C@]2(CCC[C@@H](OCc4ccccc4)[C@@H]2NC(=O)CCc2ccccc2)C(=O)N3Cc2ccccc2)cc1,–,·,·,·,·,·,·,·,
COc1ccc(-c2c(C(=O)c3ccccc3)[nH]c(N)c2C(=O)c2ccccc2)cc1OC,20,·,·,·,–,·,–,–,
CCN(CC)S(=O)(=O)c1ccc(C(=O)Oc2coc(CSc3nc(C)cc(C)n3)cc2=O)cc1,21,–,–,–,–,–,–,–,
CC1C(=O)Nc2ccccc2N1C(=O)c1cccc(C(F)(F)F)c1 (stereo unspecified),–,–,–,–,–,–,·,·,
COc1ccc(C=O)cc1COc1ccc(C)cc1[N+](=O)[O-],–,–,–,–,–,–,·,·,
C=CCn1c(=S)[nH]c2ccc(Br)cc2c1=O,20,–,–,–,–,–,21,–,
CCOc1ccc(NC(=O)c2ccc3c(c2)S(=O)(=O)N=C2CCCCCN23)cc1,19,–,·,·,–,–,–,–,
CCc1ccc2cccc3c2c1N=CN3C,22,–,–,–,–,–,22,–,
CCN(CC)CCNc1nc(C(F)(F)F)nc2c1nnn2Cc1ccccc1,–,–,–,–,–,–,·,·,
O=C1C(=O)N(Cc2ccc(-c3ccccc3)cc2)c2ccc(OC(F)(F)F)cc21,26,·,·,·,·,·,34,–,BODIPY interf DR=–
Cc1cccc(-n2cnc(C(=O)NNC(=S)Nc3ccc(Cl)cc3)c2)n1,33.6,–,–,–,–,–,59.0,7.9,
O=C(NC(=S)NC1CCC(O)CC1)c1ccco1 (stereo unspecified),19.7,–,–,–,–,–,–,–,
Cc1ccc(C)c(Sc2ccc(NC(=O)CCl)cc2)c1,–,·,–,–,·,·,·,·,
